{"data": "Experimental data gathered from unrelated publications", "target": "Dual specificity mitogen-activated protein kinase kinase 5 (MAP2K5, Homo sapiens, UniProt Q13163)", "One construct used (Q13163 1-448)": "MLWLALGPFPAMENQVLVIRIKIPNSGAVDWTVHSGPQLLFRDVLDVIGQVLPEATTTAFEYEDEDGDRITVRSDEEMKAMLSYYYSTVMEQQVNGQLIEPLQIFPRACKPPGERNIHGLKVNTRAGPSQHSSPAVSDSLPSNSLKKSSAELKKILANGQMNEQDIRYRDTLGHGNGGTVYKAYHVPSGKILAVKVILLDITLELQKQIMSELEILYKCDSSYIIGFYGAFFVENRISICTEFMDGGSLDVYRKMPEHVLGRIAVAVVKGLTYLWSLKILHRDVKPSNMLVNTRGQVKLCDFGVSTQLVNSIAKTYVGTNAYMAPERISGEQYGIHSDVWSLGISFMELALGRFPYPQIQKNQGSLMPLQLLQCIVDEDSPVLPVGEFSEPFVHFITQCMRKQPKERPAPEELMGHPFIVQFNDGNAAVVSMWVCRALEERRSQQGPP", "note": "Protocols differ between the studies behind these lines."}
{"Compound": "O=C(c1ccc(Nc2ncc(Cl)c(-c3ccc(Cl)s3)n2)cc1)N1CCC(N2CCCC2)CC1", "test": "binding, competition with immobilised ligand", "setting": "1 µM", "remaining binding [%]": 0.85}
{"Compound": "F[C@@H]1CCN(c2nccc(-c3cnn4ncccc34)n2)C1", "test": "binding", "setting": "1 µM", "remaining binding [%]": 100}
{"Compound": "CN(C(=O)c1ccccc1)c1cc(N(C)c2ccc3c(c2)CCc2ccc(C(=O)NCCN4CCOCC4)cc2C3=O)ccc1F", "test": "cell-free assay, competition with immobilised ligand", "setting": "1 µM", "remaining binding [%]": 100}
{"Compound": "N[C@H]1CCN(c2nccc(-c3cnn4ncccc34)n2)C1", "test": "binding", "setting": "1 µM", "remaining binding [%]": 69}
{"Compound": "Nc1ncc2c(n1)-c1c([nH]c3ccc(C#CC4CC4)cc13)CCCC2", "test": "binding, competition with immobilised ligand", "setting": "1 µM", "remaining binding [%]": 21}
{"Compound": "O=C(O)c1cc(-c2ccc(C3CCNCC3)cc2)c2ccc(-c3ccc(C(F)(F)F)cc3)cc2c1", "test": "cell-free assay, competition with immobilised ligand", "setting": "1 µM", "remaining binding [%]": 96}
{"Compound": "Cc1cnn2ncc(-c3ccnc(N(C)C)n3)c2c1", "test": "binding", "setting": "1 µM", "remaining binding [%]": 78}
{"Compound": "CCCCN(CCCC)C(=O)CN1C[C@H](c2cc(OC)c3c(c2)OCO3)[C@@H](C(=O)O)[C@@H]1CC(C)(C)CCC", "test": "cell-free assay, competition with immobilised ligand", "setting": "1 µM", "remaining binding [%]": 100}
{"Compound": "O=C(NCCCN1CCOCC1)c1ccc(Nc2ncc(Cl)c(-c3ccc(Cl)s3)n2)cc1", "test": "binding, competition with immobilised ligand", "setting": "1 µM", "remaining binding [%]": 6.9}
{"Compound": "COc1ccc2c(O[C@@H]3C[C@H]4C(=O)N[C@]5(C(=O)O)CC5/C=C\\CCCCC[C@H](NC(=O)OC5CCCC5)C(=O)N4C3)cc(-c3csc(NC(=O)C(C)C)n3)nc2c1C (stereo partly shown)", "test": "cell-free assay, competition with immobilised ligand", "setting": "1 µM", "remaining binding [%]": 71}
{"Compound": "O=C(Nc1c[nH]nc1C(=O)NC1CCNCC1)c1cc(F)cc(F)c1", "test": "binding, competition with immobilised ligand", "setting": "1 µM", "remaining binding [%]": 100}
{"Compound": "Cc1noc([C@H]2C[C@@H](c3ccc(C(F)(F)F)cc3)CN(C(=O)N3CCS(=O)(=O)C3)C2)n1", "test": "cell-free assay, competition with immobilised ligand", "setting": "1 µM", "remaining binding [%]": 78}
{"Compound": "C[C@@H](c1ccc(-n2cnc3c(N)ncnc32)cc1)N1CCc2nn(C)c(Cc3ccccc3)c2C1=O", "test": "binding, competition with immobilised ligand", "setting": "0.1 µM", "remaining binding [%]": 40}
{"Compound": "O=C1NC(c2ccccn2)Sc2ccccc21 (stereo not shown)", "test": "cell-free assay, competition with immobilised ligand", "setting": "1 µM", "remaining binding [%]": 87}
{"Compound": "CN(c1nccc(-c2cnn3ncccc23)n1)C1CC1", "test": "binding", "setting": "1 µM", "remaining binding [%]": 100}
{"Compound": "CNC(=O)[C@@H]1CC[C@@H](n2c(-c3ccc4cnccc4c3)nc3ccc(C(=O)NCc4cccc(C(N)=O)c4)cc32)C1", "test": "binding, competition with immobilised ligand", "setting": "1 µM", "remaining binding [%]": 53}
{"Compound": "C[C@@H]1CCN(c2nccc(-c3cnn4ncccc34)n2)C1", "test": "binding", "setting": "1 µM", "remaining binding [%]": 71}
{"Compound": "CN1CCN(c2cnc3c(C4CCN(C(=O)c5ccc(OC(F)(F)F)cc5N)CC4)ncnc3c2)CC1", "test": "cell-free assay, competition with immobilised ligand", "setting": "1 µM", "remaining binding [%]": 86}
{"Compound": "CN(CCCC(F)(F)F)c1nccc(-c2cnn3ncccc23)n1", "test": "binding", "setting": "1 µM", "remaining binding [%]": 100}
{"Compound": "O=C(NCCCN1CCOCC1)c1ccc(Nc2nccc(-c3cc4ccccc4s3)n2)cc1", "test": "binding, competition with immobilised ligand", "setting": "1 µM", "remaining binding [%]": 36}
{"Compound": "CC1CCCN1c1nccc(-c2cnn3ncccc23)n1 (stereo not shown)", "test": "binding", "setting": "1 µM", "remaining binding [%]": 100}
{"Compound": "c1cncc(-c2cccc(Nc3nccc(NC4CCCCC4)n3)c2)c1", "test": "binding, competition with immobilised ligand", "setting": "10 µM", "remaining binding [%]": 23}
